Here are results for one molecule from publication PMC5741288 (Pain Reports, 2016).

This assay concerns dermal blood flow (flare). Put plainly: Topical capsaicin alone, flare response in anesthetized rats. The assay is classed as in vivo, Sprague Dawley rats. Summed up:
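Isoflurane-anaesthetised rats had clipped lower abdominal skin and an O-ring placed by a preliminary Doppler image. Capsaicin (0.1–3 mg) or vehicle (30% ethanol, Tween, sterile water) was pipetted into the ring. Dermal blood flow was scanned by laser Doppler imager every 15 min for 120 min. Change from baseline flux was computed every 15 min.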

On to `COc1cc(CNC(=O)CCCC/C=C/C(C)C)ccc1O` [Capsaicin], for which the Flare response entry (0.1 mg topical) is “did not produce any increase in flare”; the Flare response entry (0.3 mg topical, peaked 30 minutes after application) is on record as “transient increase in flare”; the Flare response entry (1 mg topical, larger concentrations did not increase flare further) is “greatest amount of flare”.
